Results: ChEMBL document CHEMBL4513216, “Probing the Open Global Health Chemical Diversity Library for Multistage-Active Starting Points for Next-Generation Antimalarials” (ACS Infect Dis, 2020)

Assay: Toxicity liver stage against HepG2, at 10uM
Assay type: cell-based
Design: test concentration 10 uM, cell line HepG2-A16-CD81EGFP
Details: human, HepG2-A16-CD81EGFP cells; read-out: INHIBITION
Method in brief: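 Uninfected HepG2-A16-CD81EGFP cells, 3 × 10^3 per well, 1536-well, plated on prespotted compound at 10 μM final, parasite-free screening media added to match infected plates; puromycin 10 μM positive, DMSO 0.5% negative; run in parallel with 48 h PbLuc assay at 37 °C, 5% CO2; viability by CellTiter-Glo luminescence, normalized to controls.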

Question: For `N#Cc1cccc(NC2CC(=O)N(CCc3ccc(F)cc3)C2)n1` (stereo not given), which cytotoxicity at 10 µM is on record?
Answer: The cytotoxicity at 10 µM was -118%.

Question: For `O=C(c1ccc2cccc(F)c2n1)N1CCN(CCn2cccc2)CC1`, which cytotoxicity at 10 µM is on record?
Answer: The cytotoxicity at 10 µM was 13.5%.

Question: With `COc1cc(C(=O)N2CC3(CCNCC3)c3cc(Cl)ccc32)ccn1` as the compound, how does the cytotoxicity at 10 µM read?
Answer: Its cytotoxicity at 10 µM is 52.8%.

Question: With `CCc1c(C)sc2nc3n(CCN4CCCCC4)nc(SC)n3c(=O)c12` as the compound, how does the cytotoxicity at 10 µM read?
Answer: Its cytotoxicity at 10 µM is 2.68%.

Question: With `Cn1cnc2cc(C(=O)NS(=O)(=O)CC3CCCC3)ccc21` as the compound, how does the cytotoxicity at 10 µM read?
Answer: Its cytotoxicity at 10 µM is -3.2%.

Question: With `O=C(NC1CC1)c1cc(NC(=O)N2CCCC2)ccc1Cl` as the compound, how does the cytotoxicity at 10 µM read?
Answer: The cytotoxicity at 10 µM was 3.31%.

Question: Which cytotoxicity at 10 µM does the source give for `CCCOc1ccc(CNC(=O)N2CCC(C(N)=O)C2)cc1` (stereo not given) here?
Answer: Its cytotoxicity at 10 µM is -5.87%.

Question: Which cytotoxicity at 10 µM does the source give for `CC(NCc1ccc(OCC(N)=O)cc1)c1ccc(Cl)cc1Cl` (stereo not given) here?
Answer: The cytotoxicity at 10 µM was 13.1%.

Question: Which cytotoxicity at 10 µM does the source give for `CCc1nnc2n1CCN(C(=O)CN(C)Cc1ccccc1)C2` here?
Answer: Its cytotoxicity at 10 µM is -6.22%.

Question: With `Cc1nonc1C(=O)N1CCCC(c2ncncc2-c2ccncc2)C1` (stereo not given) as the compound, how does the cytotoxicity at 10 µM read?
Answer: Its cytotoxicity at 10 µM is 1.41%.

Question: Which cytotoxicity at 10 µM does the source give for `CCn1cc(NC(=O)Nc2ccc3c(c2)OCCO3)cn1` here?
Answer: Its cytotoxicity at 10 µM is -1.04%.

Question: Which cytotoxicity at 10 µM does the source give for `CC(O)CNc1ccc(C#N)cc1C(F)(F)F` (stereo not given) here?
Answer: The cytotoxicity at 10 µM was -42.7%.

Question: With `CN1C[C@H](O)[C@]2(CCN(Cc3ccc(F)c(F)c3)C2)S1(=O)=O` as the compound, how does the cytotoxicity at 10 µM read?
Answer: The cytotoxicity at 10 µM was -1.42%.

Question: With `O=C(c1csnn1)N1CCCC(n2cncn2)C1` (stereo not given) as the compound, how does the cytotoxicity at 10 µM read?
Answer: Its cytotoxicity at 10 µM is 5.81%.

Question: For `Cc1ccc(O)c(CNC2CCc3nc(C(C)C)nn3C2)n1` (stereo not given), which cytotoxicity at 10 µM is on record?
Answer: Its cytotoxicity at 10 µM is -8.54%.

Question: For `COCC(=O)N1CCN(CCn2cccn2)c2nc(C)ccc2C1`, which cytotoxicity at 10 µM is on record?
Answer: Its cytotoxicity at 10 µM is 10.5%.

Question: For `CC(=O)N1CCc2c(nc(N(C)C)nc2NCCCn2ccnc2)C1`, which cytotoxicity at 10 µM is on record?
Answer: The cytotoxicity at 10 µM was -7.28%.

Question: For `CCSc1nc(N)c(NC(=O)c2ccc(OC)c(OC)c2)c(=O)[nH]1`, which cytotoxicity at 10 µM is on record?
Answer: The cytotoxicity at 10 µM was -6.24%.

Question: With `CCN1CCN(C2CCN(C(C(N)=O)c3ccccc3)CC2)C1=O` (stereo not given) as the compound, how does the cytotoxicity at 10 µM read?
Answer: Its cytotoxicity at 10 µM is -10.3%.

Question: Which cytotoxicity at 10 µM does the source give for `O=C(c1ccoc1)N1CCC2(C1)CN(c1nccs1)C2` here?
Answer: Its cytotoxicity at 10 µM is 1.07%.

Question: For `CN(C)CCC1CCN(Cc2ccn(C)c(=O)c2)CC1`, which cytotoxicity at 10 µM is on record?
Answer: Its cytotoxicity at 10 µM is -12.5%.

Question: Which cytotoxicity at 10 µM does the source give for `CCC[C@@H]1CN(Cc2cnc(-c3cccs3)nc2)C[C@H]1C(=O)O` here?
Answer: The cytotoxicity at 10 µM was -22.9%.

Question: Which cytotoxicity at 10 µM does the source give for `CCN(C(C)=O)C1CCN(c2nccc(CCC(F)(F)F)n2)C1` (stereo not given) here?
Answer: Its cytotoxicity at 10 µM is -4.39%.

Question: Which cytotoxicity at 10 µM does the source give for `CCn1cc(CN2CCN(C(=O)c3cc(C)c(C)s3)CC2)c(C)n1` here?
Answer: Its cytotoxicity at 10 µM is 2.07%.

Question: Which cytotoxicity at 10 µM does the source give for `CN1CCC(CNC(=O)c2ccc(O)nc2)c2ccccc21` (stereo not given) here?
Answer: Its cytotoxicity at 10 µM is 13.9%.

Question: With `O=C(Nc1cn[nH]c1)N1CCN(CCSc2ccccc2)CC1` as the compound, how does the cytotoxicity at 10 µM read?
Answer: The cytotoxicity at 10 µM was 4.32%.

Question: For `O=C(Cc1cccc(O)c1)NC1CCN(c2cccc(Cl)c2)C1` (stereo not given), which cytotoxicity at 10 µM is on record?
Answer: The cytotoxicity at 10 µM was 17.1%.

Question: Which cytotoxicity at 10 µM does the source give for `Cc1n[nH]c(C)c1CCCN(C)c1cc(N(C)C)ncn1` here?
Answer: The cytotoxicity at 10 µM was -3.37%.

Question: For `O=C(CCS(=O)(=O)C1CCCC1)NCCc1cccc(O)c1`, which cytotoxicity at 10 µM is on record?
Answer: Its cytotoxicity at 10 µM is -3.09%.

Question: Which cytotoxicity at 10 µM does the source give for `Cc1nnc(CN2CCOC(c3ccc(Cl)c(Cl)c3)C2)o1` (stereo not given) here?
Answer: Its cytotoxicity at 10 µM is -1.11%.

Question: For `CC(C)c1nnc2n1CCN(C(=O)CN1Cc3ccccc3C1=O)C2`, which cytotoxicity at 10 µM is on record?
Answer: Its cytotoxicity at 10 µM is -1.81%.

Question: For `Cn1nc(CNC(=O)CN2C(=O)CCC2=O)cc1C1CC1`, which cytotoxicity at 10 µM is on record?
Answer: Its cytotoxicity at 10 µM is 2.89%.

Question: Which cytotoxicity at 10 µM does the source give for `CN(C)C(=O)N1C[C@@H]2CCCO[C@@H]2[C@H](N(C)Cc2ccco2)C1` here?
Answer: Its cytotoxicity at 10 µM is -7.82%.

Question: Which cytotoxicity at 10 µM does the source give for `Cc1sc2nc(CCN)nc(N(CCN(C)C)CC3CCCO3)c2c1C` (stereo not given) here?
Answer: Its cytotoxicity at 10 µM is -9.54%.

Question: With `COc1ncccc1NC(=O)NCC1CCS(=O)(=O)C1` (stereo not given) as the compound, how does the cytotoxicity at 10 µM read?
Answer: The cytotoxicity at 10 µM was -9.16%.

Question: For `COCC(=O)N1CCC2(CC1)CCN(Cc1ccccn1)C2=O`, which cytotoxicity at 10 µM is on record?
Answer: The cytotoxicity at 10 µM was 1.62%.

Question: For `O=C(CN1CCC(C(=O)c2cc(F)ccc2F)CC1)NC1CC1`, which cytotoxicity at 10 µM is on record?
Answer: The cytotoxicity at 10 µM was -6.04%.

Question: With `CCC1COC2(CCN(C(=O)c3ccco3)CC2)C1` (stereo not given) as the compound, how does the cytotoxicity at 10 µM read?
Answer: Its cytotoxicity at 10 µM is -65.4%.

Question: With `O=C(NCCc1c[nH]cn1)C1CCCN(C2CCOCC2)C1` (stereo not given) as the compound, how does the cytotoxicity at 10 µM read?
Answer: The cytotoxicity at 10 µM was 1.58%.

Question: Which cytotoxicity at 10 µM does the source give for `c1ccc2[nH]c(C3CCN(Cc4nnc(C5CC5)o4)CC3)cc2c1` here?
Answer: The cytotoxicity at 10 µM was 3.65%.

Question: Which cytotoxicity at 10 µM does the source give for `CC(C(=O)NCc1ccnc(N(C)C)c1)n1cncn1` (stereo not given) here?
Answer: Its cytotoxicity at 10 µM is -9.7%.

Question: With `Cn1ccnc1C1CCN(CCN2CCOCC2)CC1` as the compound, how does the cytotoxicity at 10 µM read?
Answer: Its cytotoxicity at 10 µM is 4.69%.

Question: Which cytotoxicity at 10 µM does the source give for `CN(Cc1ccco1)[C@@H]1CN(C(=O)c2ccnnc2)C[C@@H]2CCCO[C@@H]21` here?
Answer: Its cytotoxicity at 10 µM is -10.5%.

Question: For `COCCn1ccnc1C1CCCN(c2cc(OC)nc(N)n2)C1` (stereo not given), which cytotoxicity at 10 µM is on record?
Answer: Its cytotoxicity at 10 µM is 11.2%.

Question: For `CCOc1ncccc1NC(=O)N1CCN(c2ccc(O)cc2)CC1`, which cytotoxicity at 10 µM is on record?
Answer: The cytotoxicity at 10 µM was -9.92%.
